{
  "source": "ChEMBL document CHEMBL5154720",
  "about": "“In silico screening-based discovery of novel covalent inhibitors of the SARS-CoV-2 3CL protease” (Eur J Med Chem, 2022)",
  "key": {"[1]": {"biological_target": "Replicase polyprotein 1ab (Severe acute respiratory syndrome coronavirus 2) (UniProt P0DTD1)", "assay": "Inhibition of SARS-CoV-2 3CL protease using MCA-AVLQSGFR-Lys(Dnp)-Lys-NH2 fluorogenic peptide as substrate incubated for 30 mins at 50 uM and measured by FRET assay relative to control", "in_short": "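Recombinant SUMO-tag-cleaved 3CLpro (E. coli BL21(DE3), Ni-NTA, Q-Sepharose, size exclusion), 50 nM final, preincubated 30 min with compound in 50 mM Tris pH 7.3, 1 mM EDTA; reaction started with 20 μM final FRET substrate. Fluorescence 320/405 nm read every 30 s for 5 min; initial velocity relative to DMSO control. Mean ± SD of three independent experiments.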"}, "[2]": {"biological_target": "Replicase polyprotein 1ab (Severe acute respiratory syndrome coronavirus 2, UniProt P0DTD1)", "assay": "Inhibition of SARS-CoV-2 3CL protease using MCA-AVLQSGFR-Lys(Dnp)-Lys-NH2 fluorogenic peptide as substrate incubated for 30 mins and measured by FRET assay"}},
  "data": [
    {"molecule": "CN(C(=O)CN1CC(C=O)c2ccccc21)c1ccccc1", "note": "(stereo unspecified)", "values": [
      {"measurement": "inhibition", "setting": "[1]", "value": 32.6, "unit": "%"}
    ]},
    {"molecule": "NC(=O)CN1C(=O)C(O)(CC(=O)/C=C\\c2ccc3c(c2)OCO3)c2ccccc21", "note": "(stereo unspecified)", "values": [
      {"measurement": "IC50", "setting": "[2]", "value": 36.1, "unit": "µM"},
      {"measurement": "inhibition", "setting": "[1]", "value": 55.2, "unit": "%"}
    ]},
    {"molecule": "NS(=O)(=O)c1ccc(NC(=O)C(=O)c2ccc[nH]2)cc1", "values": [
      {"measurement": "inhibition", "setting": "[1]", "value": 31.4, "unit": "%"}
    ]},
    {"molecule": "Cn1c(CN2CCC(C(N)=O)CC2)c(C#N)c2ccccc21", "values": [
      {"measurement": "inhibition", "setting": "[1]", "value": 24.1, "unit": "%"}
    ]},
    {"molecule": "O=C(/C=C/c1cn(CC(O)CN2CCOCC2)c2ccccc12)c1cccs1", "note": "(stereo unspecified)", "values": [
      {"measurement": "inhibition", "setting": "[1]", "value": 22.3, "unit": "%"}
    ]},
    {"molecule": "O=C(CC1C(=O)NCCN1C(=O)CCl)Nc1cccc(Cl)c1", "note": "(stereo unspecified)", "values": [
      {"measurement": "IC50", "setting": "[2]", "value": 8.5, "unit": "µM"},
      {"measurement": "inhibition", "setting": "[1]", "value": 87.6, "unit": "%"}
    ]},
    {"molecule": "Cc1cccc(C)c1NC(=O)CSc1nc2c(cc1C#N)C(=O)CCC2", "values": [
      {"measurement": "inhibition", "setting": "[1]", "value": 15.2, "unit": "%"}
    ]},
    {"molecule": "CC1=C(C#N)C(=O)N(CCCO)C(=O)/C1=N\\Nc1ccc(Br)cc1C(=O)O", "values": [
      {"measurement": "IC50", "setting": "[2]", "value": 19.1, "unit": "µM"},
      {"measurement": "inhibition", "setting": "[1]", "value": 65.5, "unit": "%"}
    ]}
  ]
}
